Results on 14 compounds are retold here after ChEMBL document CHEMBL1131317, “Antitumor agents. 181. Synthesis and biological evaluation of 6,7,2',3',4'-substituted-1,2,3,4-tetrahydro-2-phenyl-4-quinolones as a new class of antimitotic antitumor agents” (J Med Chem, 1998).

By inhibition is commonly meant how much of the control response was suppressed. Low values mean little suppression, high ones strong suppression. For orientation: IC50 means the concentration at which inhibition is half-maximal. Read a high IC50 as a need for much substance.

Each structure is given as a SMILES string. Converted amounts (≈) assume the structure as drawn. A value given as a limit tells only on which side of the number the result lay.

The test system of experiment [1] is HCT-8. The experiment is described as follows: Cytotoxicity against human ileocecal carcinoma cells (HCT-8) using SRB assay. In kind it is functional. Particulars: read-out: ED50 (the source's name). The method in brief:
(§1)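 Cells grown at 37 °C in RPMI-1640 with 10% FBS and 100 µg/mL kanamycin, humidified 5% CO2. Seeding density set per line so control A562 reads 1-2.5. Drug given from DMSO stocks, final DMSO ≤2% (v/v), for 3 days. SRB stain, absorbance at 562 nm. […] Triplicates.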

The test system of experiment [2] is SK-MEL-2. Briefly: The compound was tested for the cytotoxicity for the cell lines of human melanoma cancer (SKMEL-2) using SRB assay. Conditions: read-out: ED50 (the source's name). Format: functional. The method in brief:
as §1
In general terms: The SRB assay estimates cell density from bound dye.

Experiment [3] concerns CAKI-1. The experiment is described as follows: Cytotoxicity against human renal cancer cells (CAKI-1) using SRB assay. In kind it is functional. Particulars: read-out: ED50 (the source's name). The method, boiled down: as §1
Experiment [4] deals with MCF7. Briefly: Cytotoxicity against human breast cancer cells (MCF-7) using SRB assay. In kind it is functional. Conditions: read-out: ED50 (the source's name). The method, boiled down: as §1
In experiment [5] the target is T1, Tubulin (Bos taurus) (UniProt Q6B856+Q862L2+Q862F3). The experiment is described as follows: The compound was tested for the % inhibition of [3H]colchicine binding to bovine brain tubulin at a concentration of 1 uM. The method, boiled down: (§2)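 [3H]colchicine at 5 µM incubated with 1 µM tubulin. Inhibitor present at the stated concentration (5 or 1 µM). Result given as % inhibition of colchicine binding ± SD.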

Experiment [6] deals with Tubulin (Bos taurus, UniProt Q6B856+Q862L2+Q862F3). Briefly: Inhibition of bovine brain tubulin polymerization (ITP).
For experiment [7], the system named is A549. Briefly: Cytotoxicity against human lung carcinoma cells (A-549) using SRB assay. Particulars: read-out: ED50 (the source's name). Format: functional. The method, boiled down: as §1
In experiment [8] the test system is KB. Briefly: Cytotoxicity against human epidermoid carcinoma of the nasopharyngeal cells (KB) using SRB assay. In kind it is functional. Conditions: read-out: ED50 (the source's name). The method in brief: as §1
Experiment [9] has as its target T1, Tubulin (Bos taurus). Briefly: % inhibition of [3H]colchicine binding to bovine brain tubulin at a concentration of 5 uM. The method in brief:
as §2

Consider `O=C1CC(c2cccc(Cl)c2)Nc2ccc(N3CCCC3)cc21` (centres undefined), for which the EC50 in experiment [1] stood at 0.09 µg/mL (≈ 0.275 µM); in experiment [2], 0.08 µg/mL (≈ 0.245 µM); in experiment [3] it was 0.95 µg/mL (≈ 2.91 µM); in experiment [4] it was 0.31 µg/mL (≈ 0.949 µM); in [7], 0.09 µg/mL (≈ 0.275 µM); in experiment [8], 0.05 µg/mL (≈ 0.153 µM). Also, the inhibition in [5] was determined as 63%; in experiment [9] it was 89%. The compound further displayed a half-inhibitory concentration (IC50) in experiment [6] of 760 nM.

In the case of `COc1cccc([C@@H]2C/C(=N\NC(=O)C(=O)NC(C)c3ccccc3)c3cc4c(cc3N2)OCO4)c1` (some centres undefined), the EC50 stood at 1 µg/mL (≈ 2.06 µM) in experiment [1]; 12.5 µg/mL (≈ 25.7 µM) in [3]; 3 µg/mL (≈ 6.17 µM) in [4]; 2.4 µg/mL (≈ 4.93 µM) in experiment [7]; 1.8 µg/mL (≈ 3.7 µM) in [8]. Moreover, in [6], the IC50 was over 40000 nM.

Turning to `COc1cccc(C2CC(=O)c3cc(N4CCCC4)ccc3N2)c1` (centres undefined), the EC50 in experiment [1] turned out to be 0.016 µg/mL (≈ 0.0496 µM); in experiment [2], 0.016 µg/mL (≈ 0.0496 µM); in experiment [3], 0.008 µg/mL (≈ 0.0248 µM); in [4], 0.11 µg/mL (≈ 0.341 µM); in experiment [7] it was 0.01 µg/mL (≈ 0.031 µM); in experiment [8], 0.008 µg/mL (≈ 0.0248 µM). Moreover, the values for the inhibition in experiment [5] and in experiment [9] were 63% and 91%, respectively. The IC50 in experiment [6] was determined as 660 nM.

Take `COc1cccc([C@H]2C/C(=N\NC(=O)C(=O)NC(C)c3ccccc3)c3ccccc3N2)c1` (some centres undefined): the EC50 in experiment [1], in [3], in experiment [4], in [7] and in experiment [8] was over 25 µg/mL in each case. The compound further yielded an IC50 in [6] of over 40000 nM.

Take `COc1cc2c(c(OC)c1OC)-c1ccc(OC)c(=O)cc1[C@@H](NC(C)=O)CC2` [COLCHICINE]: the EC50 in experiment [1] was 0.016 µg/mL (≈ 0.0401 µM); in [2], 0.008 µg/mL (≈ 0.02 µM); in experiment [3], 0.4 µg/mL (≈ 1 µM); in [4], over 0.4 µg/mL; in [7], 0.002 µg/mL (≈ 0.00501 µM); in experiment [8], 0.002 µg/mL (≈ 0.00501 µM).

As for `COc1cccc(-c2cc(O)c3cc4c(cc3n2)OCO4)c1`, in [6], the IC50 was determined as 740 nM. Moreover, the inhibition in experiment [9] came to 33%.

In turn, `COc1cccc(-c2cc(O)c3cccnc3n2)c1` showed an IC50 in experiment [6] of 790 nM. In addition, in [9], the inhibition stood at 24%.

Consider `COc1ccc(C2CC(=O)c3ccccc3N2)cc1` (centres undefined), for which the EC50 in experiment [1], in [4], in experiment [7] and in experiment [8] was over 25 µg/mL each time. Besides, in [6], the IC50 was over 40000 nM.

Take `CC(NC(=O)C(=O)N/N=C1\C[C@@H](c2ccccc2F)Nc2cc3c(cc21)OCO3)c1ccccc1` (some centres undefined): the EC50 in [1] was 2.1 µg/mL (≈ 4.43 µM); in experiment [3], over 25 µg/mL; in experiment [4], 8.5 µg/mL (≈ 17.9 µM); in experiment [7], 13 µg/mL (≈ 27.4 µM); in [8], 18 µg/mL (≈ 37.9 µM). This compound also showed an IC50 in [6] of over 40000 nM.

As for `O=C1CC(c2ccc(F)cc2)Nc2cc3c(cc21)OCO3` (centres undefined), the EC50 in [1] was 0.4 µg/mL (≈ 1.4 µM); in experiment [2], 0.2 µg/mL (≈ 0.701 µM); in experiment [3] it was 0.8 µg/mL (≈ 2.8 µM); in experiment [4] it was 0.4 µg/mL (≈ 1.4 µM); in [7], 1 µg/mL (≈ 3.51 µM); in experiment [8], 0.3 µg/mL (≈ 1.05 µM). Moreover, the IC50 in experiment [6] amounted to 2000 nM.

Turning to `COc1cccc(-c2cc(O)c3cc(N4CCCC4)ccc3n2)c1`, the inhibition in [5] was 65%; in experiment [9] it was 91%. In addition, the IC50 in [6] is 490 nM.

As to `CC(NC(=O)C(=O)N/N=C1\C[C@H](c2ccccc2F)Nc2cc3c(cc21)OCO3)c1ccccc1` (some centres undefined), the EC50 turned out to be 9 µg/mL (≈ 19 µM) in experiment [1]; 18 µg/mL (≈ 37.9 µM) in experiment [3]; 25 µg/mL (≈ 52.7 µM) in [4]; 9 µg/mL (≈ 19 µM) in [7]; 10 µg/mL (≈ 21.1 µM) in experiment [8]. The compound further gave an IC50 in experiment [6] of over 40000 nM.

Turning to `COc1cccc(-c2cc(O)c3ccccc3n2)c1`, the IC50 in experiment [6] came to 1500 nM.

As to `COc1cccc([C@@H]2CC(=O)c3ccccc3N2)c1`, the EC50 was 0.09 µg/mL (≈ 0.355 µM) in [1]; 0.15 µg/mL (≈ 0.592 µM) in experiment [3]; 0.3 µg/mL (≈ 1.18 µM) in experiment [4]; 0.15 µg/mL (≈ 0.592 µM) in experiment [7]; 0.12 µg/mL (≈ 0.474 µM) in experiment [8]. The concentration for half-maximal inhibition (IC50) in experiment [6] turned out to be 1200 nM.
